Active and inactive are the calls of the source. The calls are words filed in the database; no cut-off is given here.
How the values were obtained:
[1] = Binding affinity to poly(dA-dT)2 DNA assessed as change in thermal melting temperature administered at compound to DNA ratio of 0.3 by thermistor analysis
Procedure, shortened: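 Thermal melting of poly(dA-dT)2 in CAC 10 buffer (cacodylic acid 10 mM, EDTA 1 mM, NaCl 100 mM, pH 7.0), 1 cm quartz cuvettes, temperature raised 0.5 C/min. DNA quantified by A260. Compound:DNA 0.3 mol/mol, compound-free DNA as control. ΔTm reproducible within 0.5 C.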

[2] = system: Trypanosoma brucei rhodesiense; test: Antiprotozoal activity against Trypanosoma brucei rhodesiense STIB900 bloodstream form after 72 hrs by alamar blue assay; type: functional, organism-based
[3] = system: Trypanosoma brucei rhodesiense; test: Antitrypanosomal activity against Trypanosoma brucei rhodesiense STIB900 infected in mouse assessed as average survival days at 20 mg/kg, ip administered on day 3 to 6 after infection; type: functional; settings: route intraperitoneal
L6 = test: Cytotoxicity against rat L6 cells after 72 hrs by alamar blue assay; type: cell-based; settings: L6, 72 h
Procedure, shortened: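 Cultured L6 rat myoblasts exposed to compound; viability read by the same Alamar Blue procedure used for the STIB900 trypanosome assay; duplicate determinations.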

Plasmodium falciparum = test: Antiprotozoal activity against chloroquine and pyrimethamine-resistant Plasmodium falciparum K1 after 72 hrs by [3H]hypoxanthine uptake; type: functional, organism-based
[4] = system: Trypanosoma brucei rhodesiense; test: Antitrypanosomal activity against Trypanosoma brucei rhodesiense STIB900 infected in mouse assessed as parasite-free survival at 20 mg/kg, ip administered on day 3 to 6 after infection measured on day 60; type: functional, organism-based; design: dose 20 mg/kg
Procedure, shortened: (§1)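 STIB900 acute mouse infection model with four infected mice per group. Parent compounds were given intraperitoneally and prodrugs orally, once daily for 4 days. Read-outs were the number of mice alive and parasite-free at day 60, and average days of survival.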

[5] = system: Trypanosoma brucei rhodesiense; test: Antitrypanosomal activity against Trypanosoma brucei rhodesiense STIB900 infected in mouse assessed as parasite-free survival at 25 mg/kg, ip administered on day 3 to 6 after infection measured on day 60; type: functional, organism-based; design: dose 25 mg/kg
[6] = system: Trypanosoma brucei rhodesiense; test: Antitrypanosomal activity against Trypanosoma brucei rhodesiense STIB900 infected in mouse assessed as average survival days at 25 mg/kg, ip administered on day 3 to 6 after infection; type: functional; settings: route intraperitoneal
[7] = system: Trypanosoma brucei rhodesiense; test: Antitrypanosomal activity against Trypanosoma brucei rhodesiense STIB900 infected in mouse assessed as parasite-free survival at 25 mg/kg, po administered on day 3 to 6 after infection measured on day 60; type: functional, organism-based; design: dose 25 mg/kg; procedure, shortened: as §1
[8] = system: Trypanosoma brucei rhodesiense; test: Antitrypanosomal activity against Trypanosoma brucei rhodesiense STIB900 infected in mouse assessed as average survival days at 25 mg/kg, po administered on day 3 to 6 after infection; type: functional

Row | Compound | ΔTm [1] | IC50 [2] | Activity [3] | IC50 (L6) | IC50 (Plasmodium falciparum) | Activity [4] | Activity [5] | Activity [6] | Activity [7] | Activity [8]
1 | CNC(=N)Nc1ccc(-c2ccc(-c3ccc(NC(=N)NC)cc3)cc2)cc1 | 13 °C | 18 nM | >56 days | 65100 nM | 7 nM | inactive | – | – | – | –
2 | CC(C)NC(=N)Nc1ccc(-c2ccc(-c3ccc(NC(=N)NC(C)C)cn3)cc2)nc1 | 8.1 °C | 11900 nM | – | 89700 nM | 393 nM | – | – | – | – | –
3 | CCOC(=O)/N=C(/Nc1ccc(-c2ccc(-c3ccc(N/C(=N/C(=O)OCC)NC(C)C)cn3)cc2)nc1)NC(C)C | – | 8200 nM | – | > 135000 nM | 2.9 nM | – | – | – | – | –
4 | CCOC(=O)/N=C(\NC)Nc1ccc(-c2ccc(-c3ccc(N/C(=N/C(=O)OCC)NC)cn3)cc2)nc1 | – | 17800 nM | – | > 169000 nM | 2.6 nM | – | inactive | 7.75 days | – | –
5 | N=C(N)Nc1ccc(-c2ccc(-c3ccc(NC(=N)N)cc3)cc2)cc1 | 14.2 °C | 18 nM | >54.5 days | 25400 nM | 27 nM | inactive | – | – | – | –
6 | CCOC(=O)/N=C(\N)Nc1ccc(-c2ccc(-c3ccc(N/C(N)=N/C(=O)OCC)cc3)cc2)cc1 | – | 142000 nM | – | > 181000 nM | 1.7 nM | – | – | – | inactive | 20.25 days
7 | N=C(N)c1ccc(-c2ccc(-c3ccc(C(=N)N)cc3)cc2)cc1 | 18.2 °C | – | 29 days | – | 1 nM | inactive | – | – | – | –
8 | CCOC(=O)/N=C(\NC)Nc1ccc(-c2ccc(-c3ccc(N/C(=N/C(=O)OCC)NC)cc3)cc2)cc1 | – | 7500 nM | – | 5700 nM | 8.9 nM | – | – | – | inactive | 20.25 days
9 | CC(C)NC(=N)Nc1ccc(-c2ccc(-c3ccc(NC(=N)NC(C)C)cc3)cc2)cc1 | 9.3 °C | 530 nM | – | 21900 nM | 14 nM | – | – | – | – | –
10 | CNC(=N)Nc1ccc(-c2ccc(-c3ccc(NC(=N)NC)cn3)cc2)nc1 | 10.2 °C | 134 nM | >47 days | > 161000 nM | 54 nM | inactive | – | – | – | –
11 | N=C(N)Nc1ccc(-c2ccc(-c3ccc(NC(=N)N)cn3)cc2)nc1 | 9.2 °C | 169 nM | 8.5 days | 152000 nM | 151 nM | inactive | – | – | – | –
12 | CCOC(=O)/N=C(/Nc1ccc(-c2ccc(-c3ccc(N/C(=N/C(=O)OCC)NC(C)C)cc3)cc2)cc1)NC(C)C | – | 14200 nM | – | 5300 nM | 4.5 nM | – | – | – | – | –
13 | CCOC(=O)/N=C(\N)Nc1ccc(-c2ccc(-c3ccc(N/C(N)=N/C(=O)OCC)cn3)cc2)nc1 | – | 61000 nM | – | > 181000 nM | 1.9 nM | – | – | – | inactive | –

From ChEMBL document CHEMBL1154490, “Novel linear triaryl guanidines, N-substituted guanidines and potential prodrugs as antiprotozoal agents” (Eur J Med Chem, 2008)
